Columns and labels:
in vivo [1] = details: female, CD1, mouse, plasma, iv, 5 mg/kg
Plasmodium falciparum [2] = assay: Antimalarial activity against Plasmodium falciparum 3D7 infected in human erythrocytes assessed as decrease in parasitemia after 72 hrs; format: functional, organism-based; details: 3D7, 72 h
in vivo [3] = details: female, CD1, mouse, plasma, po, 30 mg/kg
in vivo [4] = details: female, CD1, mouse, iv, 5 mg/kg
Plasmodium berghei [5] = assay: Antimalarial activity against GFP-tagged Plasmodium berghei ANKA infected in NMRI mouse assessed as mouse survival at 30 mg/kg, po administered as single dose 24 hrs post infection measured 72 hrs post infection
[6] = target: Voltage-gated inwardly rectifying potassium channel KCNH2 (Homo sapiens, UniProt Q12809)
Sequence of Voltage-gated inwardly rectifying potassium channel KCNH2 (Q12809 whole entry): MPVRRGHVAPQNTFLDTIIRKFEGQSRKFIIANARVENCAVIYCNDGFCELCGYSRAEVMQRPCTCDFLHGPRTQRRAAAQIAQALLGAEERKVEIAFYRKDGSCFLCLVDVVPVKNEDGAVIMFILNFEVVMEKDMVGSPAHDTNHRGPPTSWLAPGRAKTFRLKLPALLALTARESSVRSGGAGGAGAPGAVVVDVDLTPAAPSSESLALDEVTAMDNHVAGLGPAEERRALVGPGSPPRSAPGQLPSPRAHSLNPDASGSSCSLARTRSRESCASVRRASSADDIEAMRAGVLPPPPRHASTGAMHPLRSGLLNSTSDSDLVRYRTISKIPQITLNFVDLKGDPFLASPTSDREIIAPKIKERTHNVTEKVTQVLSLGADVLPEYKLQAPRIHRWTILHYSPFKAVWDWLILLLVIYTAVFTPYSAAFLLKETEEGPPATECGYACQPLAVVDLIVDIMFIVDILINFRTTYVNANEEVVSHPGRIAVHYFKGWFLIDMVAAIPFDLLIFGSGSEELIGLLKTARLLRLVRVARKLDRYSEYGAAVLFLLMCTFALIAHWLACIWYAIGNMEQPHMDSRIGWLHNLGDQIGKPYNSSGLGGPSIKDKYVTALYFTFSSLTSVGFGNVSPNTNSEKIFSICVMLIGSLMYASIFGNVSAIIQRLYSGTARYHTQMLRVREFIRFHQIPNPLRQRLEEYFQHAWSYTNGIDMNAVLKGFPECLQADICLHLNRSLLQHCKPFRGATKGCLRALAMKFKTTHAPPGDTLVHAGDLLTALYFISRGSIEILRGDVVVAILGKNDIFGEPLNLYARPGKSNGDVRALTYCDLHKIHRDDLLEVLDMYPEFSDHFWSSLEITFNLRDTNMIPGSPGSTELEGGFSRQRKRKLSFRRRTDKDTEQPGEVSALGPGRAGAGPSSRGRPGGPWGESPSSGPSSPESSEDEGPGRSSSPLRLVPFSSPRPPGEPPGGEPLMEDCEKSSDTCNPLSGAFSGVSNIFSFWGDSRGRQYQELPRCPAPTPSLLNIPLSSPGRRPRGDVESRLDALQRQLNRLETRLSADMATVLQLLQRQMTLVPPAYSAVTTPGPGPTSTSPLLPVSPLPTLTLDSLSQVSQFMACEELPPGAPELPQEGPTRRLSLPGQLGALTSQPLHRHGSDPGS

in vitro [7] = details: human, microsomes
in vitro [8] = details: rat, microsomes
in vivo [9] = details: female, CD1, mouse, po, 30 mg/kg
Plasmodium berghei [10] = assay: Antimalarial activity against GFP-tagged Plasmodium berghei ANKA infected in NMRI mouse assessed as reduction in parasitemia at 30 mg/kg, po QD administered 24 hrs post infection for 3 days measured on day 4 post infection; format: functional; parameters: scale not given: the % may be the effect or the level left
in vivo [11] = details: female, CD1, mouse, iv, 5 mg/kg; remark: listed apart in the source
[12] = pampa
Plasmodium falciparum [13] = assay: Antimalarial activity against Plasmodium falciparum W2 infected in human erythrocytes assessed as decrease in parasitemia after 72 hrs; format: functional, organism-based; details: W2, 72 h
in vitro [14] = details: human, Caco-2
in vitro [15] = details: mouse, microsomes
Plasmodium berghei [16] = assay: Antimalarial activity against GFP-tagged Plasmodium berghei ANKA infected in NMRI mouse assessed as mouse survival at 100 mg/kg, po administered as single dose 24 hrs post infection measured on day 30 post infection
in vivo [17] = details: female, CD1, mouse, iv, 5 mg/kg; remark: listed apart in the source
in vitro [18] = details: human, Caco-2; remark: listed apart in the source
Mus musculus [19] = assay: Oral bioavailability in female CD1 mouse at 30 mg/kg by LC/MS/MS analysis; details: mouse, in vivo
[20] = Tmax in female CD1 mouse at 30 mg/kg, po by LC/MS/MS analysis; details: in vivo
Plasmodium berghei [21] = assay: Antimalarial activity against GFP-tagged Plasmodium berghei ANKA infected in NMRI mouse assessed as reduction in parasitemia at 30 mg/kg, po administered as single dose 24 hrs post infection measured 72 hrs post infection; format: functional; parameters: scale not given: the % may be the effect or the level left
[22] = Cmax in female CD1 mouse at 30 mg/kg, po by LC/MS/MS analysis; details: in vivo
[23] = Oral bioavailability in male BALB/c mouse at 20 mg/kg by LC/MS/MS analysis; format: ADME, organism-based; details: in vivo
In short: (§1)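 Male Balb/c mice, n = 3 per group, given 20 mg/kg orally at 8 mL/kg. Vehicle 2.5 mg/mL in 75% PEG300/25% DSW, filtered. Six serial retro-orbital blood samples up to 24 h, heparinized plasma. Plasma extracted with acetonitrile/methanol (3:1) plus internal standard; LC/MS/MS quantitation by positive ESI MRM. Noncompartmental analysis; values normalized to 30 mg/kg. F = (AUCpo·dose iv)/(AUCiv·dose po).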

[24] = Cytotoxicity against human HuH7 cells; format: cell-based; details: Huh-7 cells, read-out: TC50 (the source's name)
Mus musculus [25] = assay: AUC (0 to infinity) in male BALB/c mouse at 20 mg/kg, po by LC/MS/MS analysis; format: ADME, organism-based, Plasma; parameters: time infinity, dose 20 mg/kg, route oral; details: in vivo
In short: as §1

[26] = Ratio of drug level in blood to plasma of male BALB/c mouse; format: ADME; details: blood and plasma
Mus musculus [27] = assay: Cmax in male BALB/c mouse at 20 mg/kg, po by LC/MS/MS analysis; format: ADME, organism-based; parameters: dose 20 mg/kg, route oral; details: in vivo
In short: as §1

[28] = AUC (0 to infinity) in male BALB/c mouse at 5 mg/kg, iv by LC/MS/MS analysis; format: ADME, organism-based; parameters: time infinity, dose 5 mg/kg, route intravenous; details: plasma
In short: (§2)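 Male Balb/c mice, n = 3 per group, dosed iv via lateral tail vein at 5 mg/kg and 2 mL/kg. Vehicle 2.5 mg/mL in 75% PEG300/25% DSW, filtered. Six serial retro-orbital blood samples up to 24 h, heparinized plasma. Plasma extracted with acetonitrile/methanol (3:1) plus internal standard for LC/MS/MS (positive ESI, MRM). Noncompartmental analysis.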

[29] = Selectivity index, ratio TC50 for human Hep2 cells to IC50 for Plasmodium falciparum; format: functional, HEp-2
[30] = Selectivity index, ratio TC50 for human 293T cells to IC50 for Plasmodium falciparum; format: functional
[31] = Half-life in male BALB/c mouse at 5 mg/kg, iv by LC/MS/MS analysis; format: ADME, organism-based; parameters: dose 5 mg/kg, route intravenous; details: in vivo
In short: as §2

[32] = Volume of distribution in male BALB/c mouse at 5 mg/kg, iv by LC/MS/MS analysis; format: ADME, organism-based; parameters: dose 5 mg/kg, route intravenous; details: in vivo
In short: as §2

[33] = Selectivity index, ratio TC50 for human HuH7 cells to IC50 for Plasmodium falciparum; format: functional, Huh-7
[34] = Clearance in male BALB/c mouse at 5 mg/kg, iv by LC/MS/MS analysis; format: ADME, organism-based; parameters: dose 5 mg/kg, route intravenous; details: in vivo
In short: as §2

[35] = Cytotoxicity against human 293T cells; format: cell-based; details: HEK-293T cells, read-out: TC50 (the source's name)
[36] = Cytotoxicity against human Hep2 cells; format: cell-based; details: HEp-2 cells, read-out: TC50 (the source's name)
Salmonella typhimurium = assay: Genotoxicity in Salmonella Typhimurium by Ames test; format: toxicity, organism-based; details: salmonella enterica subsp. enterica serovar typhimurium
[37] = Ratio of drug level in blood to plasma of female CD1 mouse; format: ADME; details: blood and plasma
Cytochrome P450 1A2 = target: T1, Cytochrome P450 1A2 (Homo sapiens, UniProt P05177); assay: Inhibition of CYP 1A2; format: ADME
T1 sequence (P05177 whole entry): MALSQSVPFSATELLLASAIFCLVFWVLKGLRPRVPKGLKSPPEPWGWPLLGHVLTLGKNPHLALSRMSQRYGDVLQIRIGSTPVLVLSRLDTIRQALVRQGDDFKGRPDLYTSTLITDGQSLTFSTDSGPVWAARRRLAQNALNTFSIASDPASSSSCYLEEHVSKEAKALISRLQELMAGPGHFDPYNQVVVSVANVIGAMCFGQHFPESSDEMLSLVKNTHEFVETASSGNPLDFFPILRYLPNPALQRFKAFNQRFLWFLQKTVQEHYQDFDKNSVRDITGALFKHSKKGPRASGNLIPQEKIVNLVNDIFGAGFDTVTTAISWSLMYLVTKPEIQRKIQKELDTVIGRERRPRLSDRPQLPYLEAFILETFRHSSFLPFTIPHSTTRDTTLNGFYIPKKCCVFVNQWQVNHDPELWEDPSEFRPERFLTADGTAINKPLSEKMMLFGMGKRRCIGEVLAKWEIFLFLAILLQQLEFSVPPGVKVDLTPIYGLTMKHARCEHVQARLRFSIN

Cytochrome P450 2C19 = Cytochrome P450 2C19 (Homo sapiens, UniProt P33261); assay: Inhibition of CYP 2C19; format: ADME
Sequence of Cytochrome P450 2C19 (P33261 whole entry): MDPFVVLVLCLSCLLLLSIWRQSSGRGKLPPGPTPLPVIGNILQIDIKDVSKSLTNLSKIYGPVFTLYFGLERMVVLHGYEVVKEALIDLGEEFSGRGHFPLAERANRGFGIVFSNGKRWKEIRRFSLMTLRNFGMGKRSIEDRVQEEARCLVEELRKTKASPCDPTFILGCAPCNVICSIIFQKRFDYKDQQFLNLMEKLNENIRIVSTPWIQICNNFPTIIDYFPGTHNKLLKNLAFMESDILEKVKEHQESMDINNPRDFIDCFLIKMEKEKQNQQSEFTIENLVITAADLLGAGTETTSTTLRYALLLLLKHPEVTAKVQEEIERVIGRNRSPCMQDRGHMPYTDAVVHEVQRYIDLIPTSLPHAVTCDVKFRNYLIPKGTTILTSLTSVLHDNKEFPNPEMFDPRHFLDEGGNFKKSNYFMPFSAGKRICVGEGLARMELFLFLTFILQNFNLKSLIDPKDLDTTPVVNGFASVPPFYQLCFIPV

[38] = Tmax in male BALB/c mouse at 20 mg/kg, po by LC/MS/MS analysis; format: ADME, organism-based; parameters: dose 20 mg/kg, route oral; details: in vivo
In short: as §1

[39] = Genotoxicity in micronucleus assessed as arrest at cytokinesis stage by micronucleus assay
[40] = Selectivity index, ratio TC50 for mouse BAF3 cells to IC50 for Plasmodium falciparum; format: functional
Cytochrome P450 2C9 = Cytochrome P450 2C9 (Homo sapiens, UniProt P11712); assay: Inhibition of CYP 2C9; format: ADME
Sequence of Cytochrome P450 2C9 (P11712 whole entry): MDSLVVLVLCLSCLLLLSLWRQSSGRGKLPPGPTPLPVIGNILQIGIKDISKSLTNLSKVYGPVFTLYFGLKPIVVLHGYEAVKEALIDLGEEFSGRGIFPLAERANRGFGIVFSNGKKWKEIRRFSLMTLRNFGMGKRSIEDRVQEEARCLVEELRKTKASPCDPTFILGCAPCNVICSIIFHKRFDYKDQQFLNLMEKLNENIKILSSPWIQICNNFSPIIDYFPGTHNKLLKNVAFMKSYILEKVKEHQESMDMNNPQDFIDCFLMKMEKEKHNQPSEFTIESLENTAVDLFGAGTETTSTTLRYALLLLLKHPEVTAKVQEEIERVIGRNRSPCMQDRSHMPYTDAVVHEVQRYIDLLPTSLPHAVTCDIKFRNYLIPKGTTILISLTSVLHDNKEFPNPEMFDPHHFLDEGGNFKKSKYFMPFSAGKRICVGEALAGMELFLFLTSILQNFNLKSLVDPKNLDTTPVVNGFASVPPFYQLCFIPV

[41] = Cytotoxicity against human HeLa cells; format: cell-based; details: read-out: TC50 (the source's name)
[42] = Selectivity index, ratio TC50 for human HeLa cells to IC50 for Plasmodium falciparum; format: functional
[43] = Half life in male BALB/c mouse at 20 mg/kg, po by LC/MS/MS analysis; format: ADME, organism-based; parameters: dose 20 mg/kg, route oral; details: in vivo
In short: as §1

Cytochrome P450 2D6 = Cytochrome P450 2D6 (Homo sapiens, UniProt P10635); assay: Inhibition of CYP 2D6; format: ADME
Sequence of Cytochrome P450 2D6 (P10635 whole entry): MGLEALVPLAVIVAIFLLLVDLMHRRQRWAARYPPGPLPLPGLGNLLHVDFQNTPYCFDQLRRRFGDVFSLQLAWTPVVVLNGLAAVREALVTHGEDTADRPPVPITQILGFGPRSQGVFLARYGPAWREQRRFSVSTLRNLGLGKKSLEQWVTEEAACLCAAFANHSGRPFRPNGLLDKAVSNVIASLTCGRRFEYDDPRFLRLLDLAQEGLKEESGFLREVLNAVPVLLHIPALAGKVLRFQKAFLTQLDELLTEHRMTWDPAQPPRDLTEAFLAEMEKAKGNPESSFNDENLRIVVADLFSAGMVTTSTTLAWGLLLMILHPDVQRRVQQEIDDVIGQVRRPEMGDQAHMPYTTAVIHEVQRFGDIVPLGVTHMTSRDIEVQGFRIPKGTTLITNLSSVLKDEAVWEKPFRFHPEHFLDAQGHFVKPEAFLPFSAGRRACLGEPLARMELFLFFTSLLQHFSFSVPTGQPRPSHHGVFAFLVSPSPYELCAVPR

[44] = Cytotoxicity against Cricetulus griseus CHO cells; format: cell-based; details: chinese hamster, read-out: TC50 (the source's name)
[45] = Cytotoxicity against mouse BAF3 cells; format: cell-based; details: read-out: TC50 (the source's name)
Cytochrome P450 3A4 = Cytochrome P450 3A4 (Homo sapiens, UniProt P08684); assay: Inhibition of CYP 3A4; format: ADME
Sequence of Cytochrome P450 3A4 (P08684 whole entry): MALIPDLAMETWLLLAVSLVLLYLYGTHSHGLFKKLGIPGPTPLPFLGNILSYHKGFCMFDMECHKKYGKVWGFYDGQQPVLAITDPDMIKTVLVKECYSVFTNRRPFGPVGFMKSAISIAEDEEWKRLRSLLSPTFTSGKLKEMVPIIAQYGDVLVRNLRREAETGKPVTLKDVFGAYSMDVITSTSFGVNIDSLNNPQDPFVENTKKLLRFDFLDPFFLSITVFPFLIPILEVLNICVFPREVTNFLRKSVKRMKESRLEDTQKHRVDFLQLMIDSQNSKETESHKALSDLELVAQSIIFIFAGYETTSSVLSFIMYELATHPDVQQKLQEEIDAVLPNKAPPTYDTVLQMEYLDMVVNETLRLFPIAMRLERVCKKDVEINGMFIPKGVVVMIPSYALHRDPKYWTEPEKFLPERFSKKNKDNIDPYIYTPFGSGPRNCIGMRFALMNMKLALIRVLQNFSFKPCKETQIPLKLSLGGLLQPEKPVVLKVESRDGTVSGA

Plasmodium berghei [46] = assay: Antimalarial activity against GFP-tagged Plasmodium berghei ANKA infected in NMRI mouse assessed as mouse survival at 30 mg/kg, po QD administered 24 hrs post infection for 3 days measured on day 30 post infection; format: functional
[47] = Selectivity index, ratio TC50 for CHO cells to IC50 for Plasmodium falciparum; format: functional

## CC(C)(N)C(=O)N1CCn2c(nc(-c3ccc(F)cc3)c2Nc2ccc(Cl)cc2)C1
In vivo [1]
  AUC(0-inf): 2.98 µM·h
Plasmodium falciparum [2]
  IC50: 0.03 µM
In vivo [3]
  AUC(0-inf): 28.3 µM·h
In vivo [4]
  half-life: 8.7 h
Plasmodium berghei [5]
  Survival: 6 days
[6]
  IC50: 2.3 µM
In vitro [7]
  hepatic extraction ratio: 0.54
In vitro [8]
  hepatic extraction ratio: 0.43
In vivo [9]
  half-life: 37.6 h
Plasmodium berghei [10]
  Activity: 99.5%
In vivo [11]
  clearance: 65.2 mL/min/kg
[12]
  permeability: 89%
Plasmodium falciparum [13]
  IC50: 0.024 µM
In vitro [14]
  Papp B→A: 1.86 ×10⁻⁶ cm/s
In vitro [15]
  hepatic extraction ratio: 0.17
Plasmodium berghei [16]
  Survival: 13 days
In vivo [17]
  Vd: 40.5 L/kg
In vitro [18]
  Papp A→B: 1.46 ×10⁻⁶ cm/s
Mus musculus [19]
  F: 158%
[20]
  Tmax: 1 h
Plasmodium berghei [21]
  Activity: 98%
[22]
  Cmax: 749 nM

## CC(C)(N)C(=O)N1CCn2c(nc(-c3ccc(F)cc3)c2Nc2ccc(F)c(F)c2)C1
[23]
  bioavailability: 76%
[24]
  CC50: > 12 µM
Mus musculus [25]
  AUC: 31.758 µM·h
[26]
  blood plasma ratio: > 1
Plasmodium falciparum [2]
  IC50: 0.044 µM
Mus musculus [27]
  Cmax: 1940 nM
[28]
  AUC(0-inf): 7 µM·h
[29]
  Selectivity Index: >100
[30]
  Selectivity Index: >100
[31]
  half-life: 7.7 h
Plasmodium berghei [5]
  Survival: 7.7 days
[32]
  Vd: 14 L/kg
[6]
  IC50: 4.8 µM
[33]
  Selectivity Index: >100
[34]
  clearance: 27.7 mL/min/kg
[35]
  CC50: > 12 µM
[36]
  CC50: > 12 µM
Salmonella typhimurium
  Activity: Non-toxic
[37]
  blood plasma ratio: > 1
Cytochrome P450 1A2
  IC50: > 8.9 µM
Cytochrome P450 2C19
  IC50: > 8.9 µM
[38]
  Tmax: 1.67 h
In vitro [7]
  hepatic extraction ratio: 0.39
In vitro [8]
  hepatic extraction ratio: 0.12
[39]
  Activity: Non-toxic
[12]
  permeability: 86%
Plasmodium falciparum [13]
  IC50: 0.036 µM
In vitro [14]
  Papp B→A: 1.03 ×10⁻⁶ cm/s
[40]
  Selectivity Index: >100
Cytochrome P450 2C9
  IC50: > 8.9 µM
[41]
  CC50: > 12 µM
[42]
  Selectivity Index: >100
[43]
  half-life: 7.7 h
Cytochrome P450 2D6
  IC50: > 8.9 µM
[44]
  CC50: > 12 µM
In vitro [15]
  hepatic extraction ratio: 0.17
Plasmodium berghei [16]
  Survival: 17 days
In vitro [18]
  Papp A→B: 0.14 ×10⁻⁶ cm/s
[45]
  CC50: > 12 µM
Cytochrome P450 3A4
  IC50: > 8.9 µM
Plasmodium berghei [46]
  Survival: 17.7 days
Plasmodium berghei [21]
  Activity: 99.4%
[47]
  Selectivity Index: >100

Reference: ChEMBL document CHEMBL1800027, “Imidazolopiperazines: hit to lead optimization of new antimalarial agents” (J Med Chem, 2011)
